Screens (PubChem BioAssay)
SENP8 block-1 = blocks the human protease SENP8. Q96LD8. purified SENP8, Z-RLRGG-aminoluciferin cleavage, luminescence. inhibition, % at 10 µM. 330,000 tested, 1.2% active. AID 2540; in the data active = inhibition above about 50%
Target sequence (Q96LD8 whole entry, looked up): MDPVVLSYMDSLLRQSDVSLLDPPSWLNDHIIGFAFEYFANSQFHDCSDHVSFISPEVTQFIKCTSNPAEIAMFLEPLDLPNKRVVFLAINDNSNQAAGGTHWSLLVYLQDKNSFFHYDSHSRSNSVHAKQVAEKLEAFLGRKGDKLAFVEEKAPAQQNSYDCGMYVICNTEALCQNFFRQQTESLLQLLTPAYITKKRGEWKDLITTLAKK
SENP8 block-2 = SENP8 (human) protease inhibition | Q96LD8 | recombinant SENP8, Nedd8 substrate fluorescence | inhibition, % at 20 µM | 360,000 tested, 0.64% active | AID 602440; in the data active = inhibition mostly above about 40%, no sharp cut-off; inactive = mostly below about 27%
SENP1 FRET inh = blocks the human SENP1 SUMO protease catalytic domain. inhibition, % at 10 µM. 360,000 tested, 0.21% active. recombinant SENP1 catalytic domain, CyPet-SUMO1-YPet FRET cleavage. Q9P0U3. AID 624204;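 active = inhibition at least 30% at 10 µM, raw YFP signal under a set limit, fluorescence ratio 0.5 to 1.5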;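 note: 0% = enzyme with DMSO and 100% = no enzyme wells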
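Material: hSENP1 catalytic domain, recombinant; medium: Tris pH 8 with BME, BSA, NP40 and catalase; compound: single concentration of 10 µM compound, 0.5% DMSO final; technique: FRET read of cyan and yellow fluorescence; timing: 50 min enzyme reaction, room temperature, light-protected; reagent: SFCypet-SUMO1-SFYpet substrate at 25 nM; control set: no-enzyme low, enzyme-DMSO high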
SENP6 block = inhibitors of human SENP6 protease. inhibition, % at 10 µM. Q9GZR1. Recombinant SENP6 catalytic domain, aminoluciferin luminescence. 330,000 tested, 1.8% active;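 active = inhibition above about 50% at the single tested dose, limit read from the data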;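 note: plate controls were DMSO wells with enzyme for no effect and DMSO wells lacking enzyme for full effect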
SENP7 block = SENP7 protease inhibition | recombinant SENP7, Z-RLRGG-aminoluciferin luminescence, 40 min | 330,000 tested, 1.5% active | Q9BQF6 | inhibition, % at 5 µM | AID 434973;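 active = inhibition above about 50% at the single test dose, limit read from the data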;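 note: plate controls were DMSO with enzyme for no effect and no enzyme buffer wells for full effect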
Target sequence (Q9BQF6 706-1050 limits assumed): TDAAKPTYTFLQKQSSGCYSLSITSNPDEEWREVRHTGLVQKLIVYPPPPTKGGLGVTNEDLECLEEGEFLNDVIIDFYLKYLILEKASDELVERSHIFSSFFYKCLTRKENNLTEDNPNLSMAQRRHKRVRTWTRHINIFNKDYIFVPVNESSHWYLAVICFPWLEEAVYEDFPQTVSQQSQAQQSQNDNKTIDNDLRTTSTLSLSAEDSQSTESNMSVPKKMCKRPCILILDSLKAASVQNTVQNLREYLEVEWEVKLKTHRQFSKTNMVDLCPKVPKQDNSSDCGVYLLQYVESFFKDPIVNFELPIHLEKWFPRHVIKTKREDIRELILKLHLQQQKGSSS
SENP8 conf = SENP8 (human) inhibition, single concentration confirmation; shares compounds with SENP8 block-2; purified SENP8, Nedd8-AMC/pro-Nedd8 cleavage fluorescence, 30 min; inhibition, % at 25 µM; 1,400 tested, 15% active; AID 624319; in the data active = inhibition mostly above about 39%, no sharp cut-off; inactive = mostly below about 34%
* hit, by the source's call; i = inactive; . = not tested or not shown. Shown are actives, neighbours in structure and some others; about 2.5% of the full set was active somewhere.

SMILES	SENP8 block-1	SENP8 block-2	SENP1 FRET inh	SENP6 block	SENP7 block	SENP8 conf
CCOc1cc(NC2CS(=O)(=O)CC2O)c(OCC)cc1NC(=O)c1ccccc1 (centres undefined)	8	44*	-2	12	5	32
Cc1ccc2nc(CCCc3nc4ccc(C)cc4[nH]3)[nH]c2c1	-2	7	1	1	-2	.
O=C1CSC(c2ccccn2)N1c1ccc(F)cc1F (centres undefined)	3	11	-1	-11	2	.
CCOc1ccc(NC(=O)c2ccccc2NC(=O)c2cccnc2)cc1	-3	13	1	-6	-1	.
O=C(CN(C1CCCCC1)S(=O)(=O)c1ccc(F)cc1)NCC1CCCO1 (centres undefined)	.	46*	0	.	.	23
O=C(O)c1cccc(Br)c1	.	42*	1	.	.	4
COc1cccc(C2c3[nH]c4ccccc4c3C[C@H]3C(=O)N(c4ccccc4C(=O)NCCCN4CCOCC4)C(=O)N23)c1 (some centres undefined)	-11	51*	-33	2	-7	13
O=C(C1CCN(S(=O)(=O)c2cnc[nH]2)CC1)N1CCc2ccccc2C1	-1	42*	1	-3	0	34
CC(C)CCSc1cc(NCCO)c([N+](=O)[O-])c2nonc12	-4	49*	-14	34	-6	27
CCCCn1c2ccc(F)cc2c2nnc(NN)nc21	0	71*	0	11	3	15
O=C1c2ccccc2C(=O)N1CCSc1nncs1	-2	7	0	-6	-3	.
CC(=O)Nc1ccc(S(=O)(=O)NCCSc2ccccn2)cc1	-6	13	2	-10	-7	.
COc1ccc(-c2csc(CCN3N=C(C)CC3=O)n2)cc1	-4	59*	-2	27	4	62*
CC(=O)Nc1ccc(-c2nc3ccccc3c(=O)o2)cc1	-28	-112	2	-29	-19	.
CNc1ccc([N+](=O)[O-])cc1-c1nc2ccccc2[nH]c1=O	7	42*	6	0	-10	15
Cc1cc2ncn(/N=C/c3ccc([N+](=O)[O-])s3)c2cc1C	.	33	14	.	.	.
O=C(C1CC(c2ccc(F)cc2)=NO1)N1CCc2ccccc2C1 (centres undefined)	-6	21	3	1	2	.
COC(=O)[C@]12CCCCC=C1N(Cc1ccc(Cl)cc1Cl)C(=O)[C@H](CC(=O)NCc1ccc(OC)c(OC)c1)C2	.	6	1	.	.	.
O=C(NC1CCCCC1)c1sc(=S)n2c1[nH]c(=O)c1ccccc12	29	35	0	15	-13	.
CCCc1nc2ccccc2n1CCOc1ccccc1	-4	42*	1	-10	8	7
COc1ccc(S(=O)(=O)N2CCOCC2)cc1NC(=O)COC(=O)C1=COCCO1	-4	41*	2	-12	-6	11
Cc1cccc(NC(=O)CCCN=C2NS(=O)(=O)c3ccccc32)c1C	-6	14	0	2	6	.
CCCNCc1cc(OC)c(OCCC)cc1Cl	-7	40*	4	2	2	-3
Cn1cnnc1Sc1cc(N2CCN(S(=O)(=O)c3ccc(Cl)c(Cl)c3)CC2)ccc1[N+](=O)[O-]	-12	62*	-4	-66	-3	21
O=c1oc2ccc3ccccc3c2cc1-c1nnc(-c2cccs2)o1	-3	-421	-26	-18	-7	.
SMILES	SENP8 block-1	SENP8 block-2	SENP1 FRET inh	SENP6 block	SENP7 block	SENP8 conf
O=C(c1cc(COc2ccc(F)cc2Cl)on1)N1CCSCC1	-5	3	-2	-19	-1	.
COc1ccc2sc3cccc(NCCN(C)C)c3c(=O)c2c1	.	29	25	.	.	.
NS(=O)(=O)c1ccc(CCNC(=O)COC(=O)c2ccc([N+](=O)[O-])o2)cc1	14	47*	1	16	7	89*
Fc1ccc(-n2nnc(-c3cccnc3)n2)cc1	-6	15	-1	22	21	.
Cc1[nH]nc(N2CCCCC2)c1[N+](=O)[O-]	1	44*	1	-5	5	6
CCOc1ccc(NC(=O)CCN2C(=O)c3ccccc3C2=O)cc1	-8	8	3	11	-7	.
COc1ccc(NC(=O)Nc2nnc(-c3cccs3)s2)cc1	2	-134	-3	-4	5	.
CCOC(=O)C1=C(CN2CCSCC2)NC(=O)NC1c1cccc([N+](=O)[O-])c1 (centres undefined)	-5	44*	1	-27	-9	19
O=C(O)/C=C\C(=O)Nc1ccc(N2CCN(c3ccc(F)cc3)CC2)cc1	-8	38*	9	4	-3	14
N#C/C(=N\Nc1ccccc1)C(N)=S	-5	23	3	-7	1	.
Cc1ccc(C2c3[nH]c4ccccc4c3C[C@H]3C(=O)N(c4ccccc4C(=O)N4CCC[C@H]4C(=O)O)C(=O)N23)cc1 (some centres undefined)	1	43*	-55	2	-1	-7
Cc1ccc(Nc2ccc(C(F)(F)F)cc2[N+](=O)[O-])cc1	3	32	5	-3	-7	.
O=C(NC(=S)N1CCN(C/C=C/c2ccccc2)CC1)c1c(F)cccc1F	-1	43*	4	11	8	8
COc1ccccc1CNCC(=O)Nc1ccc(N2CCOCC2)cc1	-4	29	1	-6	10	.
O=C1/C(=C\c2ccccc2)CCc2c1[nH]c1ccccc21	10	-95	-6	37	32	.
Cn1cnc2nc[nH]c2c1=O	.	58*	4	.	.	12
Cc1[nH]n(-c2ccc(Cl)cc2)c(=O)c1C=Nc1ccc(S(=O)(=O)N2CCOCC2)cc1	-6	47*	1	9	13	17
Cc1ccc(S(=O)(=O)NC(=O)Nc2ccc(N(C)C)cc2)cc1	24	75*	7	40	18	64*
O=S(=O)(c1ccccc1)N1CCN(C2CCCCCCC2)CC1	10	41*	0	4	-6	22
COc1cc2cc(CCCOC(=O)c3ccco3)oc(=O)c2cc1OC	-5	-22	-1	27	5	.
